Measurements taken from ChEMBL document CHEMBL1132375, “Synthesis and biochemical evaluation of 3-fluoromethyl-1,2,3, 4-tetrahydroisoquinolines as selective inhibitors of phenylethanolamine N-methyltransferase versus the alpha(2)-adrenoceptor” (J Med Chem, 1999).

How the values were obtained:
[1] = target: T1, Adrenergic receptor alpha-2 (Rattus norvegicus, UniProt P22086+P19328+P22909); test: Compound was tested in vitro for its affinity towards rat Alpha-2 adrenergic receptor; format: protein assay
T1 sequence (P22086 whole entry): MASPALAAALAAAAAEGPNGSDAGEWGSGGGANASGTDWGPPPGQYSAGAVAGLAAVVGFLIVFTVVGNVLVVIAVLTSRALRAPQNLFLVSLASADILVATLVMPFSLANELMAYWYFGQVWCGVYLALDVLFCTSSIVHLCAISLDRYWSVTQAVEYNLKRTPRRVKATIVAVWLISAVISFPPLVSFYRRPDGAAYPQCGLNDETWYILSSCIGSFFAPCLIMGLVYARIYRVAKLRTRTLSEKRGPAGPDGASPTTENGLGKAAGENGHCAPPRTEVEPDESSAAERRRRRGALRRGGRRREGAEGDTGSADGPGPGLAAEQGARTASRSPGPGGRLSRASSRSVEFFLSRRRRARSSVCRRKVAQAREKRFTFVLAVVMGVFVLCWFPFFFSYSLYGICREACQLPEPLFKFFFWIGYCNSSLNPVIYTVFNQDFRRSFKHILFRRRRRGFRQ
T1 sequence (P19328 whole entry): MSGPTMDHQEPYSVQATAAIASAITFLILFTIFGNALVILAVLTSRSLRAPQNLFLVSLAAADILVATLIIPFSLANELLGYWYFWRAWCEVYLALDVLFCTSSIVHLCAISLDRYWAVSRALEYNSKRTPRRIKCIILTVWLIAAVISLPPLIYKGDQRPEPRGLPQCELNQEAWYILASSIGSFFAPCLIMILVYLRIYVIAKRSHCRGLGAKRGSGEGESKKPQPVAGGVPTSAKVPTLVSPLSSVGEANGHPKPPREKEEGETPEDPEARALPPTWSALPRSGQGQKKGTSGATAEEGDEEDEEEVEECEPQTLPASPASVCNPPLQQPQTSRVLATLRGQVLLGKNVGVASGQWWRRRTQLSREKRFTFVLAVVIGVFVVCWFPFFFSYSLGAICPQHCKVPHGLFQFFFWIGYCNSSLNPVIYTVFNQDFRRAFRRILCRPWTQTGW
T1 sequence (P22909 whole entry): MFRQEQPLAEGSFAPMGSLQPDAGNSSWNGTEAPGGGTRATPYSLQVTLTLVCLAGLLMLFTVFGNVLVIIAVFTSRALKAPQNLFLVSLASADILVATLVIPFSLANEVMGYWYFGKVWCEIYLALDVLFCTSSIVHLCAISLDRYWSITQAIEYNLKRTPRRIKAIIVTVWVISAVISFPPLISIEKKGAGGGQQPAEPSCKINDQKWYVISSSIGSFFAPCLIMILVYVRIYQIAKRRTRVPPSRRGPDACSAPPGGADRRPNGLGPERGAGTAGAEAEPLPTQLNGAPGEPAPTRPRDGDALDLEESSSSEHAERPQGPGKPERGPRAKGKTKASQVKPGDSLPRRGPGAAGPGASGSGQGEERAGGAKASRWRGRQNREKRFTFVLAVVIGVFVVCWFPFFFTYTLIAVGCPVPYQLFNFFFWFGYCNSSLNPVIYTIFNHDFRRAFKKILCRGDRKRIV
How it was run: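 Membranes from male Sprague-Dawley rat cortex, homogenized in ice-cold 50 mM Tris/HCl pH 7.7 and washed by three 50000g spins. Incubated with [3H]clonidine (final 2.0 nM) and varied inhibitor concentrations, 25 °C for 30 min, then vacuum-filtered on GF/B and counted. Nonspecific binding with 2 μM phentolamine. IC50 by log-probit, converted to Ki = IC50/(1+[clonidine]/KD).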

[2] = target: T2, Phenylethanolamine N-methyltransferase (Bos taurus, UniProt P10938); test: Affinity for bovine Phenylethanolamine N-Methyltransferase
T2 sequence (P10938 whole entry): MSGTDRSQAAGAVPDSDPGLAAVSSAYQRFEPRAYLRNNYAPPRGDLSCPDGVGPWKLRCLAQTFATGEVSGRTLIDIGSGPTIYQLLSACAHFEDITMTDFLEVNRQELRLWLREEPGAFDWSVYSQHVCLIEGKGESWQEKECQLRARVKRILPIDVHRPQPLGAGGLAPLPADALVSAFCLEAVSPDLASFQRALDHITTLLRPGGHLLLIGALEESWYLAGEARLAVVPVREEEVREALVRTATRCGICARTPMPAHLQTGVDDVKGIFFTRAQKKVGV

[3] = target: Adrenergic receptor alpha-2 (Rattus norvegicus) (UniProt P22086+P19328+P22909); test: Ratio for binding affinity towards alpha-2 adrenoceptor to PNMT; format: protein assay
How it was run: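 Ratio of α2-adrenoceptor Ki (rat cortex, [3H]clonidine binding) to PNMT Ki (bovine adrenal enzyme, radiochemical assay with phenylethanolamine substrate).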

[4] = target: T2, Phenylethanolamine N-methyltransferase; test: Affinity for bovine Phenylethanolamine N-Methyltransferase (PNMT)

Structure (SMILES) | Ki [1] [µM] | Ki [2] [µM] | Ratio [3] | Ki [4] [µM]
O=S(=O)(NCc1ccccc1)c1ccc2c(c1)CNC(CF)C2 (centres undefined) | 110 | 6.5 | 17 | –
CCC1Cc2ccccc2CN1 (centres undefined) | – | – | 0.028 | –
NS(=O)(=O)c1ccc2c(c1)CNC(CO)C2 (centres undefined) | – | – | 4100 | –
O=S(=O)(Nc1ccc(Cl)cc1)c1ccc2c(c1)CNC(CF)C2 (centres undefined) | 160 | 0.74 | 220 | –
FC(F)(F)C1Cc2ccc(Br)cc2CN1 (centres undefined) | – | – | 1900 | –
FCC1Cc2ccc(I)cc2CN1 (centres undefined) | 7.1 | 0.21 | 34 | –
CC1Cc2ccccc2CN1 (centres undefined) | – | – | 0.36 | –
OCC1Cc2ccccc2CN1 (centres undefined) | – | – | 6 | –
NS(=O)(=O)c1ccc2c(c1)CNC(CF)C2 (centres undefined) | 680 | 0.66 | 1000 | –
[N-]=[N+]=Nc1ccc2c(c1)CNC(CF)C2 (centres undefined) | 47 | – | 28 | 1.7
CS(=O)(=O)c1ccc2c(c1)CNC(CO)C2 (centres undefined) | – | – | 1000 | –
N#Cc1ccc2c(c1)CNC(CF)C2 (centres undefined) | 460 | 1.1 | 420 | –
CS(=O)(=O)c1ccc2c(c1)CNC(C(F)(F)F)C2 (centres undefined) | – | – | 110 | –
CS(=O)(=O)c1ccc2c(c1)CNC(CF)C2 (centres undefined) | 230 | 1.6 | 140 | –
FCC1Cc2ccc(N=C=S)cc2CN1 (centres undefined) | 22 | – | 39 | 0.57
FCC1Cc2ccc(C(F)(F)F)cc2CN1 (centres undefined) | 41 | – | 130 | 0.32
FCC1Cc2ccccc2CN1 (centres undefined) | 3.8 | – | 2.5 | 1.5
Clc1ccc2c(c1Cl)CNCC2 | – | – | 0.095 | –
FCC1Cc2ccc(Br)cc2CN1 (centres undefined) | 6.4 | – | 10 | 0.64
COCC1Cc2ccccc2CN1 (centres undefined) | – | – | 0.3 | –
O=[N+]([O-])c1ccc2c(c1)CNC(CF)C2 (centres undefined) | 76 | 0.54 | 140 | –
CNS(=O)(=O)c1ccc2c(c1)CNC(CF)C2 (centres undefined) | 310 | 2.4 | 130 | –
COc1ccc2c3c([nH]c2c1)C=NCC3 | – | – | 4.4 | –
